Laboratory results published in ChEMBL document CHEMBL2417527, “Prenylated and geranylated flavonoids increase production of reactive oxygen species in mouse macrophages but inhibit the inflammatory response” (J Nat Prod, 2013).
Active and inactive are the calls of the source. The rule behind the calls is not given here.

Key:
J774.A1 [1] = assay: Induction of ROS production in LPS-stimulated mouse J774A1 cells at 0.25 to 1.25 uM after 24 hrs by flow cytometry; type: functional, cell-based
How it was run: (§1)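 Macrophages in serum-free DMEM were pretreated with compound (0.25 or 1.25 μM) for 1 h. E. coli 0111:B4 LPS (1 μg/mL) was then added for 24 h, with DCFH2-DA added 30 min before the end. DCF fluorescence was measured by flow cytometry (ex 488/em 525 nm). Results were compared with cells given vehicle plus LPS.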

J774.A1 [2] = assay: Induction of ROS production in LPS-stimulated mouse J774A1 cells at 1.25 uM after 30 mins by flow cytometry relative to control; type: functional
J774.A1 [3] = assay: Induction of ROS production in mouse J774A1 cells at 0.25 uM after 30 mins by flow cytometry relative to control; type: functional
How it was run: (§2)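 Cells were grown to 80–90% confluence and switched to serum-free DMEM. They were loaded with 10 μM DCFH2-DA for 1 h, and compound (0.25 or 1.25 μM, 0.1% DMSO) was added for the final 30 min. Cells were washed, scraped off in PBS/lidocaine, and DCF was measured by flow cytometry (ex 488/em 525 nm). Results were compared with vehicle-treated cells; mean ± SE of four experiments.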

J774.A1 [4] = assay: Induction of ROS production in mouse J774A1 cells at 1.25 uM after 30 mins by flow cytometry relative to control; type: functional; how it was run: as §2
[5] = Antioxidant activity assessed as hypochlorous acid scavenging activity by fluorescence assay; type: functional
How it was run: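 Oxidation of dihydrorhodamine 123 to rhodamine was followed. Final concentrations were 100 mM phosphate buffer (pH 7.4), compound in methanol at 0.625–100 μM, 5 μM DHR and 5 μM HClO. Fluorescence (ex 485, em 528 nm) was read at 37 °C immediately after mixing. Five independent experiments were run, each in triplicate.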

[6] = Antioxidant activity assessed as hydrogen peroxide radical scavenging activity by chemiluminescence method; type: functional
How it was run: (§3)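 Lucigenin chemiluminescence was used. Each reaction contained 50 mM Tris-HCl (pH 7.4), compound in DMSO at 125–1000 μM, 800 μM lucigenin and 1% (v/v) H2O2. Luminescence was read at 37 °C immediately after mixing. Five independent experiments were run, each in triplicate.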

[7] = Antioxidant activity assessed as NADH/phenazine methosulfate generated superoxide anion scavenging after 2 mins by NBT reduction assay; type: functional
How it was run: (§4)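 Superoxide was generated by NADH/PMS. Final concentrations were 19 mM phosphate buffer (pH 7.4), compound in DMSO at 12.5–1000 μM, 166 μM NADH, 43.3 μM NBT and 2.7 μM PMS. NBT reduction to diformazan was read as absorbance at 560 nm after 2 min of mixing at room temperature. Five independent experiments were run, each in triplicate.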

J774.A1 [8] = assay: Reduction of LPS-induced COX2 expression in mouse J774A1 cells at 1.25 uM pretreated 1 hr before LPS challenge measured after 24 hrs; type: functional, cell-based
How it was run: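 Macrophages were pretreated with 1.25 μM compound for 1 h, then stimulated with 1 μg/mL LPS for 24 h. Lysates (40 μg protein) were run on 12% gels and blotted to PVDF. COX-2 was detected with antibody at 1:500 and normalized to β-actin by densitometry. Four independent experiments.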

J774.A1 [9] = assay: Induction of ROS production in mouse J774A1 cells at 1.25 uM after 24 hrs by flow cytometry relative to control
J774.A1 [10] = assay: Effect on ROS production in LPS-stimulated mouse J774A1 cells at 0.25 to 1.25 uM after 30 mins by flow cytometry; type: functional, cell-based
J774.A1 [11] = assay: Induction of ROS production in mouse J774A1 cells at 0.25 to 1.25 uM after 30 mins by flow cytometry relative to control; type: functional; how it was run: as §2
[12] = Antioxidant activity assessed as hydrogen peroxide radical scavenging activity at 1 mM by chemiluminescence method; type: functional; how it was run: as §3
[13] = Antioxidant activity assessed as NADH/phenazine methosulfate generated superoxide anion scavenging at 1 mM after 2 mins by NBT reduction assay; type: functional; how it was run: as §4
J774.A1 [14] = assay: Reduction of ROS production in LPS-stimulated mouse J774A1 cells at 0.25 to 1.25 uM after 24 hrs by flow cytometry; type: functional, cell-based; how it was run: as §1
J774.A1 [15] = assay: Reduction of ROS production in LPS-stimulated mouse J774A1 cells at 0.25 to 1.25 uM after 30 mins by flow cytometry; type: functional, cell-based

IC50 [5] [µM] | IC50 [6] [µM] | IC50 [7] [µM] | Compound | Activity (J774.A1 [1]) | fold change (FC) (J774.A1 [2]) | fold change (FC) (J774.A1 [3]) | fold change (FC) (J774.A1 [4]) | Activity (J774.A1 [8]) | fold change (FC) (J774.A1 [9]) | Activity (J774.A1 [10]) | fold change (FC) (J774.A1 [11]) | Activity [12] [%] | Activity [13] [%] | Activity (J774.A1 [14]) | Activity (J774.A1 [15])
1.8 | 641 | 219 | CC(C)=CCc1c(-c2ccc(O)cc2O)oc2cc3c(c(O)c2c1=O)C=CC(C)(C)O3 [CUDRAFLAVONE B] | Active | 1.71 | 2.13 | 3.12 | inactive | 2 | – | – | – | – | – | –
2.3 | 554 | 41.2 | CC(C)=CCC/C(C)=C/Cc1c(O)cc2c(c1O)C(=O)C[C@@H](c1ccc(O)c(O)c1)O2 [NYMPHAEOL A] | – | – | – | – | Active | 0.79 | inactive | 0.95 | – | – | – | –
31 | > 1000 | > 1000 | CC(C)=CCc1c2c(c3occ(-c4ccc(O)cc4)c(=O)c3c1O)C=CC(C)(C)O2 [OSAJIN] | Active | 1.59 | – | – | – | – | – | 0.95 | 17 | 39 | – | –
9.1 | 899 | 73.3 | CC(C)=CCc1c2c(c3occ(-c4ccc(O)c(O)c4)c(=O)c3c1O)C=CC(C)(C)O2 [POMIFERIN] | – | – | – | – | – | – | – | 0.95 | – | – | Active | Active
